The test system of data set [1] is KB 3-1. Kind of data set: Cytotoxicity against human KB-3-1 cells assessed as inhibition of cell proliferation incubated for 72 hrs by MTT assay. As to conditions: KB 3-1, 72 h. It is filed as functional, cell-based. Summed up:
(§1)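 Cells were seeded (10000/well for A2780, 5000/well for MES-SA/Dx5 and KB-3-1/V1) and left to attach 12 h, then exposed to compound for 72 h. Medium was removed, and MTT (0.83 mg/mL) was added for 1 h at 37 °C. Cells were lysed in DMSO and absorbance read at 540 nm. Signal was corrected for unstained lysate background, normalized to untreated cells, and IC50 taken from a sigmoidal dose-response fit.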
(Tetrazolium assays rely on reduction of a dye to a coloured formazan, in cell work by metabolically active cells.)

In data set [2] the test system is A2780. Kind of data set: Cytotoxicity against human A2780 cells assessed as inhibition of cell proliferation incubated for 72 hrs by MTT assay. The data set is classed as functional, cell-based. The settings on record: for IC50: A2780, 72 h. The gist of the method:
as §1

Data set [3] can be described thus: (§2) Cytotoxicity against human A2780adr cells assessed as inhibition of cell proliferation incubated for 72 hrs by MTT assay. It is filed as functional, cell-based. The settings on record: A2780 ADR. Summed up:
as §1

The subject of data set [4] is MES-SA/Dx5. Kind of data set: Cytotoxicity against human MES-SA/DX5 cells transfected with mCherry fluorescent protein assessed as inhibition of cell proliferation incubated for 72 hrs by fluorescent assay. It is filed as functional, cell-based. As to conditions: Homo sapiens, MES-SA/Dx5, 72 h. The gist of the method: (§3)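 MES-SA and MES-SA/Dx5 cells were made to stably express mCherry by lentiviral transduction. Cells were seeded at 5000 (96-well) or 2500 (384-well) per well, allowed to attach 24 h, then treated with compound dilutions for 72 h. Viability was read as fluorescence, excitation 585 nm, emission 610 nm.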

The subject of data set [5] is KB-V1. Kind of data set: Cytotoxicity against human KB-V1 cells assessed as inhibition of cell proliferation incubated for 72 hrs in presence of efflux pump inhibitor, Tariquidar by MTT assay. The data set is classed as functional, cell-based.
A short description of data set [6]: Selectivity ratio of IC50 for human MES-SA cells to IC50 for human MES-SA/DX5 cells incubated for 72 hrs by MTT assay. It is filed as functional. The gist of the method: (§4)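 The selectivity ratio is the IC50 in P-gp-negative parental cells divided by the IC50 in the P-gp-positive resistant partner.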
The test system of data set [7] is MES-SA. Kind of data set: Cytotoxicity against human MES-SA cells assessed as inhibition of cell proliferation incubated for 72 hrs by MTT assay. The data set is classed as functional, cell-based. The gist of the method: as §1
The test system of data set [8] is HFF. The experiment in a line: Cytotoxicity against human HFF cells by MTT assay.
For data set [9], the system named is MES-SA/Dx5. The experiment in a line: Cytotoxicity against human MES-SA/DX5 cells incubated for 72 hrs in presence of efflux pump inhibitor, Tariquidar by MTT assay. The data set is classed as functional, cell-based. Summed up: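 Run as the 72 h MTT viability readout (12 h attachment, MTT 0.83 mg/mL for 1 h, DMSO lysis, A540), with the P-gp inhibitor Tariquidar at 1 µM co-present. IC50 came from sigmoidal fits of 2 to 4 independent experiments.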

Data set [10] deals with MES-SA. Kind of data set: Cytotoxicity against human MES-SA cells transfected with mCherry fluorescent protein assessed as inhibition of cell proliferation incubated for 72 hrs by fluorescent assay. The data set is classed as functional, cell-based. The gist of the method: as §3
Data set [11] has as its system MES-SA/Dx5. Kind of data set: Cytotoxicity against human MES-SA/DX5 cells assessed as inhibition of cell proliferation incubated for 72 hrs by MTT assay. As to conditions: MES-SA/Dx5, 72 h. The data set is classed as functional, cell-based. Summed up: as §1
For data set [12], the system named is KB-V1. Kind of data set: Cytotoxicity against human KB-V1 cells assessed as inhibition of cell proliferation incubated for 72 hrs by MTT assay. The data set is classed as functional, cell-based. As to conditions: KB-V1, 72 h. Summed up:
as §1

Data set [13] in a line: Selectivity ratio of IC50 for human KB-3-1 cells to IC50 for human KB-V1 cells incubated for 72 hrs by MTT assay. It is filed as functional. The gist of the method:
as §4

In data set [14] the test system is MES-SA/Dx5. Kind of data set: Cytotoxicity against human MES-SA/DX5 cells transfected with mCherry fluorescent protein incubated for 72 hrs in presence of efflux pump inhibitor, Tariquidar by fluorescence assay. It is filed as functional, cell-based. The gist of the method: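 The mCherry-expressing cells (lentiviral) were seeded at 5000 or 2500 per well, attached for 24 h, and exposed 72 h to compounds with Tariquidar coadministered. Live-cell signal was fluorescence at 585 nm excitation and 610 nm emission.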

Data set [15] relates to MES-SA/Dx5. Kind of data set: Reduction in P-gp expression in human MES-SA/DX5 cells measured after 5 rounds of treatment by DAPI staining based immunocytochemistry analysis. The data set is classed as functional, cell-based. Summed up:
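Treated cells were plated in chamber slides, fixed after 1 day in 4% paraformaldehyde for 15 min, and blocked 1 h (BSA, fish gelatin, goat serum, Triton X-100). They were stained with anti-P-gp MRK16 (1:500, 1 h), then PE goat anti-mouse IgG (1:250, 1 h), with DAPI 1 µM for 10 min. Imaging used fluorescence and confocal microscopy.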

The test system of data set [16] is A2780 ADR. The experiment in a line: Cytotoxicity against human A2780adr cells assessed as inhibition of cell proliferation incubated for 72 hrs in presence of efflux pump inhibitor, Tariquidar by MTT assay. The data set is classed as functional, cell-based.
Data set [17] in a line: Selectivity ratio of IC50 for human A2780 cells to IC50 for human A2780adr cells incubated for 72 hrs by MTT assay. The data set is classed as functional. Summed up:
as §4

The test system of data set [18] is MES-SA/Dx5. Kind of data set: Reduction in P-gp expression in human MES-SA/DX5 cells at IC20 concentration incubated for 5 days by calcein-AM staining based flow cytometric analysis. The data set is classed as functional, cell-based. The settings on record: time 5.0 day. Summed up:
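MES-SA/Dx5 cells were grown 5 days with compound at IC20 values calculated from viability assays, then recovered in drug-free medium refreshed every fifth day. At 80% confluency, cells were stained with Calcein AM with or without verapamil, with TO-PRO-3 excluding dead cells, and analysed by flow cytometry for the P-gp-negative fraction.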

A short description of data set [19]: Selectivity ratio of IC50 for human MES-SA cells transfected with mCherry to IC50 for human MES-SA/DX5 cells transfected with mCherry incubated for 72 hrs by fluorescent assay. It is filed as functional.
Data set [20] has as its system A2780 ADR. Described as §2. The data set is classed as functional, cell-based. Summed up:
as §1

Setting [21] is: Homo sapiens, MES-SA, 72 h, read-out: IC50.

Activity calls are given as the source filed them. The rule behind the calls is not given here.

On to `C/C(=N\NC(=S)Nc1ccc(C)cc1)c1ccccn1`, for which the IC50 is 0.0404 µM in [1] (read-out: IC50); 0.0372 µM in data set [1] (read-out: pIC50 (converted)); 0.017 µM in data set [2] (read-out: IC50); 0.0162 µM in data set [2] (read-out: pIC50 (converted)); 0.021 µM in data set [3] (read-out: IC50); 0.0204 µM in data set [3] (read-out: pIC50 (converted)). For the same molecule, the IC50 in [4] (read-out: IC50) was 0.029 µM; in data set [4] (read-out: pIC50 (converted)), 0.0257 µM; in [7] (read-out: IC50), 0.016 µM; in data set [7] (read-out: pIC50 (converted)), 0.017 µM; in data set [10] (setting [21]) it was 0.065 µM; in [10] (Homo sapiens, MES-SA, 72 h, read-out: pIC50 (converted)), 0.0417 µM. The IC50 in data set [11] (read-out: IC50) is 0.0018 µM; in data set [11] (read-out: pIC50 (converted)), 0.0017 µM; in [12] (read-out: IC50) it was 0.036 µM; in data set [12] (read-out: pIC50 (converted)) it was 0.0331 µM. The result in data set [5] and in [9] was Active. The “Ratio IC50” value in data set [6] came to 6.25; in data set [13], 1.15. Besides, in data set [8], the Activity result was “Non-Toxic”.

`O=C1Nc2ccccc2/C1=N/NC(=S)Nc1ccc([N+](=O)[O-])cc1`: the IC50 in data set [1] (read-out: IC50) was 8.2 µM; in data set [1] (read-out: pIC50 (converted)), 7.76 µM; in data set [2] (read-out: IC50), 25.7 µM; in data set [2] (read-out: pIC50 (converted)), 24.5 µM; in [3] (read-out: IC50) it was 8.78 µM; in data set [3] (read-out: pIC50 (converted)), 8.91 µM. The IC50 in [4] (read-out: IC50) was 7.55 µM; in [7] (read-out: IC50), 9.17 µM; in data set [7] (read-out: pIC50 (converted)), 8.51 µM; in [10] (setting [21]), 15.8 µM; in data set [11] (read-out: IC50) it was 4.74 µM; in data set [11] (read-out: pIC50 (converted)), 4.68 µM. For the same molecule, the IC50 in data set [12] (read-out: IC50) was 4.58 µM; in [12] (read-out: pIC50 (converted)), 4.47 µM. In addition, the result in data set [14], in data set [5], in [16] and in data set [9] was inactive. The inhibition entry in [15] and in data set [18] was “Active” each time. The “Ratio IC50” value is 1.77 in data set [6], 2.98 in [17], 1.82 in data set [13] and 3.55 in [19].

Turning to `COc1cc(N/N=C2/C(=O)Nc3ccccc32)ncn1`, the IC50 in data set [1] (read-out: pIC50 (converted)) was 55 µM; in data set [7] (read-out: pIC50 (converted)), 91.2 µM; in data set [10] (mes-sa), “Not Active”; in data set [11] (read-out: pIC50 (converted)), 129 µM. For the same molecule, the pIC50 entry in data set [2] and in [20] was “inactive” throughout.

With `COc1ccc(NC(=S)N/N=C2\C(=O)Nc3ccccc32)cc1`, the IC50 is 7.82 µM in [1] (read-out: IC50); 7.59 µM in data set [1] (read-out: pIC50 (converted)); 7.49 µM in [2] (read-out: IC50); 7.41 µM in data set [2] (read-out: pIC50 (converted)); 4.84 µM in data set [3] (read-out: IC50); 4.68 µM in [3] (read-out: pIC50 (converted)). The IC50 was 4.15 µM in data set [4] (read-out: IC50); 6.1 µM in [7] (read-out: IC50); 6.03 µM in [7] (read-out: pIC50 (converted)); 12.1 µM in data set [10] (setting [21]); 3.59 µM in [11] (read-out: IC50); 3.47 µM in data set [11] (read-out: pIC50 (converted)). Further, the IC50 in data set [12] (read-out: IC50) is 3.78 µM; in [12] (read-out: pIC50 (converted)), 3.98 µM. Moreover, the result in [14], in data set [5], in [16] and in [9] was inactive. In addition, the “Ratio IC50” value in data set [6] amounted to 1.87; in data set [17] it was 1.6; in data set [13], 2.04; in data set [19], 3.17. The inhibition result in data set [18] was “Active”.

(Values after ChEMBL document CHEMBL4715714, “Design, synthesis and biological evaluation of thiosemicarbazones, hydrazinobenzothiazoles and arylhydrazones as anticancer agents with a potential to overcome multidrug resistance” (Eur J Med Chem, 2016).)
